Measured values from ChEMBL document CHEMBL4038284, “Synthesis of novel quinoline-based 4,5-dihydro-1H-pyrazoles as potential anticancer, antifungal, antibacterial and antiprotozoal agents” (Eur J Med Chem, 2017).
Converted amounts (≈) assume the structure as drawn. The source made the active and inactive calls. No cut-off for these calls is given here.

Tests used:
Plasmodium falciparum = assay: Antiplasmodial activity against chloroquine-sensitive Plasmodium falciparum 3D7 assessed as reduction in parasitic LDH activity after 48 hrs by Malstat reagent based […] method; format: functional; conditions: 3D7, 48 h
Method in brief: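 Unsynchronized P. falciparum 3D7 at 0.5% parasitemia and 1% hematocrit in RPMI with 3% Albumax II. Exposed to 100, 25, 6.25 and 1.56 µg/mL for 48 h at 37 °C under 90% N2/5% CO2/5% O2. After three freeze-thaw cycles, LDH measured with Malstat and NBT/PES, 1 h in the dark, read at 650 nm. IC50 by Probit; triplicate, ≥2 experiments.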

OVCAR-8 = assay: Growth inhibition of human OVCAR8 cells at 10 uM incubated for 48 hrs by sulforhodamine B assay; format: functional, cell-based
Method in brief: (§1)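 NCI 60-line panel, single 10 μM dose. Cells were grown in RPMI-1640 with 5% FBS and 2 mM L-glutamine and pre-incubated 24 h before compound addition (DMSO stock). Exposure was 48 h at 37 °C, 5% CO2. Cells were fixed with cold TCA (10% final), stained with 0.4% SRB, bound dye dissolved in 10 mM Tris base, A515 read. Growth was taken relative to time-zero and untreated control plates.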

Trypanosoma cruzi = assay: Antitrypanosomal activity against Trypanosoma cruzi Tulahuen intracellular amastigote harboring LacZ infected in human U937 cells after 72 hrs by CPRG/Nonidet reagent based spectrophotometric method; format: functional, cell-based; conditions: U-937, 72 h
Method in brief: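 U-937 cells at 2.5 × 10^5 cells/mL in RPMI-1640 with 10% serum and 0.1 µg/mL PMA were infected with β-galactosidase-transfected Tulahuen epimastigotes at 5 parasites per cell. Infected cells were exposed to 50, 12.5, 3.125 and 0.78 µg/mL for 72 h. CPRG (100 uM) and 0.1% Nonidet P-40 were added for 3 h, read at 570 nm. EC50 by Probit. Triplicate, at least two experiments; benznidazole as reference.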

Candida albicans [1] = assay: Growth inhibition of Candida albicans ATCC 10231 at 62.5 ug/ml incubated for 48 hrs under dark condition by broth microdilution method relative to control; format: functional; conditions: ATCC 10231, 48 h, read-out: GI
Method in brief: (§2)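 CLSI M27-A3 broth microdilution in RPMI-1640, DMSO ≤1%. Inoculum 1-5 × 10^3 CFU/mL. Incubated 48 h at 30 °C, dark. % inhibition = 100 − (OD405 test − sterility control)/(OD405 growth control − sterility control), with growth and sterility control wells. Triplicate.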

KM12 = assay: Growth inhibition of human KM12 cells at 10 uM incubated for 48 hrs by sulforhodamine B assay; format: functional, cell-based; method in brief: as §1
Candida albicans [2] = assay: Growth inhibition of Candida albicans ATCC 10231 at 125 ug/ml incubated for 48 hrs under dark condition by broth microdilution method relative to control; format: functional; conditions: ATCC 10231, 48 h, read-out: GI; method in brief: as §2
Staphylococcus aureus = assay: Antibacterial activity against methicillin-resistant Staphylococcus aureus ATCC 43300 after 24 hrs by resazurin dye based microdilution assay; format: functional; conditions: ATCC 43300, 24 h
Method in brief: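 Broth microdilution in Mueller Hinton broth, inoculum 5 × 10^5 – 8 × 10^5. Compound stocks diluted in MHB with 5% DMSO and 0.1% Tween 80. Incubation 24 h at 35-37 °C. MIC is the lowest concentration with visible growth inhibition and/or by resazurin (1 mg/mL) read-out. Gentamicin as control. Run in duplicate, replicated at least three times.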

HCT-15 = assay: Growth inhibition of human HCT15 cells at 10 uM incubated for 48 hrs by sulforhodamine B assay; format: functional, cell-based
Method in brief: (§3)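 NCI 60-cell-line screen at a single 10 µM dose. Cells in RPMI-1640 with 5% FBS and 2 mM L-glutamine, pre-incubated 24 h, then treated for 48 h at 37 °C. TCA fixation, sulforhodamine B staining, absorbance at 515 nm. Percentage growth calculated against time-zero and untreated controls.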

U-937 = assay: Cytotoxicity against human U937 cells after 72 hrs by MTT assay; format: cell-based; conditions: u-937, 72 h
Method in brief: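 Exponentially growing U-937 at 1 × 10^5 cells/mL in RPMI-1640 with 10% FBS were exposed to 200, 50, 12.5 and 3.125 µg/mL for 72 h at 37 °C, 5% CO2. MTT for 3 h, stopped with isopropanol/SDS, formazan read at 570 nm, blank-corrected. LC50 by Probit from % viability against untreated cells. Triplicate, at least two independent experiments.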

HL-60(TB) = assay: Growth inhibition of human HL-60(TB) cells at 10 uM incubated for 48 hrs by sulforhodamine B assay; format: functional, cell-based
Method in brief: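 NCI 60-line single-dose screen at 10 μM, 48 h. Cells in RPMI-1640 with 5% FBS and 2 mM L-glutamine at 37 °C, 5% CO2. Growth measured by TCA fixation and SRB staining (515 nm), relative to time-zero and untreated control wells.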

NCI-H460 = assay: Growth inhibition of human NCI-H460 cells at 10 uM incubated for 48 hrs by sulforhodamine B assay; format: functional, cell-based; method in brief: as §1
UO-31 = assay: Growth inhibition of human UO31 cells at 10 uM incubated for 48 hrs by sulforhodamine B assay; format: functional, cell-based
Method in brief: (§4)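 NCI-60 single-dose screen at 10 µM for 48 h. Cells were grown in RPMI-1640 with 5% FBS and 2 mM L-glutamine and preincubated 24 h before compound. Time-zero plates were TCA-fixed at compound addition. After exposure, cells were TCA-fixed, stained with SRB and read at 515 nm. Percentage growth was calculated against time-zero and untreated-control absorbances.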

U-251 = assay: Growth inhibition of human U251 cells at 10 uM incubated for 48 hrs by sulforhodamine B assay; format: functional, cell-based; method in brief: as §4
Cryptococcus neoformans [3] = assay: Growth inhibition of Cryptococcus neoformans ATCC 32264 at 15.62 ug/ml incubated for 48 hrs under dark condition by broth microdilution method relative to control; format: functional; conditions: ATCC 32264, 48 h, read-out: GI; method in brief: as §2
SK-MEL-5 = assay: Growth inhibition of human SK-MEL-5 cells at 10 uM incubated for 48 hrs by sulforhodamine B assay; format: functional, cell-based; method in brief: as §4
COLO 205 = assay: Growth inhibition of human COLO205 cells at 10 uM incubated for 48 hrs by sulforhodamine B assay; format: functional, cell-based; method in brief: as §3
SK-MEL-28 = assay: Growth inhibition of human SK-MEL-28 cells at 10 uM incubated for 48 hrs by sulforhodamine B assay; format: functional, cell-based; method in brief: as §4
EKVX = assay: Growth inhibition of human EKVX cells at 10 uM incubated for 48 hrs by sulforhodamine B assay; format: functional, cell-based; method in brief: as §3
Cryptococcus neoformans [4] = assay: Growth inhibition of Cryptococcus neoformans ATCC 32264 at 7.8 ug/ml incubated for 48 hrs under dark condition by broth microdilution method relative to control; format: functional; conditions: ATCC 32264, 48 h, read-out: GI; method in brief: as §2
IGROV-1 = assay: Growth inhibition of human IGROV1 cells at 10 uM incubated for 48 hrs by sulforhodamine B assay; format: functional, cell-based; method in brief: as §1
HT-29 = assay: Growth inhibition of human HT-29 cells at 10 uM incubated for 48 hrs by sulforhodamine B assay; format: functional, cell-based; method in brief: as §1
TK-10 = assay: Growth inhibition of human TK10 cells at 10 uM incubated for 48 hrs by sulforhodamine B assay; format: functional, cell-based; method in brief: as §4
Candida albicans [5] = assay: Growth inhibition of Candida albicans ATCC 10231 at 3.4 ug/ml incubated for 48 hrs under dark condition by broth microdilution method relative to control; format: functional; conditions: ATCC 10231, 48 h, read-out: GI

SMILES	EC50 (Plasmodium falciparum)	growth inhibition (GI) (OVCAR-8)	EC50 (Trypanosoma cruzi)	inhibition of growth at 62.5 µg/mL (Candida albicans [1])	growth inhibition (GI) (KM12)	inhibition of growth at 125 µg/mL (Candida albicans [2])	MIC (Staphylococcus aureus)	growth inhibition (GI) (HCT-15)	LC50 (U-937)	growth inhibition (GI) (HL-60(TB))	growth inhibition (GI) (NCI-H460)	growth inhibition (GI) (UO-31)	growth inhibition (GI) (U-251)	inhibition of growth at 15.62 µg/mL (Cryptococcus neoformans [3])	growth inhibition (GI) (SK-MEL-5)	growth inhibition (GI) (COLO 205)	growth inhibition (GI) (SK-MEL-28)	growth inhibition (GI) (EKVX)	inhibition of growth at 7.8 µg/mL (Cryptococcus neoformans [4])	inhibition of growth at 3.4 µg/mL (Candida albicans [5])	other results
COc1ccc(C2=NN(C=O)C(c3cccc(Nc4ccnc5cc(Cl)ccc45)c3)C2)cc1 (stereo unspecified)	16.1 mg/L (≈ 35.3 µM)	Active	> 0.15 mg/L	20.1%	Active	28%	> 1000 mg/L	Active	0.3 mg/L (≈ 0.657 µM)	Active	Active	Active	Active	23.6%	Active	Active	Active	Active	13.4%	3.51%	growth inhibition (GI) (IGROV-1): Active; growth inhibition (GI) (HT-29): Active; growth inhibition (GI) (TK-10): Active
COc1ccc(C(=O)/C=C/c2cccc(Nc3ccnc4cc(Cl)ccc34)c2)cc1	10.5 mg/L (≈ 25.4 µM)	Active	3.29 mg/L (≈ 7.93 µM)	41.1%	Active	46.8%	> 1000 mg/L	Active	8.1 mg/L (≈ 19.5 µM)	Active	Active	Active	Active	5.01%	Active	Active	Active	Active	2.47%	5.88%	growth inhibition (GI) (IGROV-1): Active; growth inhibition (GI) (HT-29): Active; growth inhibition (GI) (TK-10): Active
Clc1ccc(C2=NN(c3cc(Cl)cc(Cl)c3)C(c3cccc(Nc4ccnc5cc(Cl)ccc45)c3)C2)cc1 (stereo unspecified)	11.3 mg/L (≈ 19.6 µM)	inactive	19.1 mg/L (≈ 33 µM)	13.8%	inactive	31.5%	> 1000 mg/L	inactive	> 200 mg/L	inactive	inactive	inactive	inactive	0%	inactive	inactive	inactive	inactive	0%	1.64%	growth inhibition (GI) (IGROV-1): inactive; growth inhibition (GI) (HT-29): inactive; growth inhibition (GI) (TK-10): inactive
COc1ccc(C2=NN(c3ccccc3)C(c3cccc(Nc4ccnc5cc(Cl)ccc45)c3)C2)cc1 (stereo unspecified)	13.7 mg/L (≈ 27 µM)	inactive	86.8 mg/L (≈ 172 µM)	17.3%	inactive	19.8%	> 1000 mg/L	inactive	28 mg/L (≈ 55.4 µM)	inactive	inactive	inactive	inactive	6.02%	inactive	inactive	inactive	inactive	4.41%	0.38%	growth inhibition (GI) (IGROV-1): inactive; growth inhibition (GI) (HT-29): inactive; growth inhibition (GI) (TK-10): inactive
O=Cc1cccc(Nc2ccnc3cc(Cl)ccc23)c1	14.2 mg/L (≈ 50.1 µM)	–	1.15 mg/L (≈ 4.07 µM)	19.6%	–	34.8%	500 mg/L (≈ 1770 µM)	–	0.6 mg/L (≈ 2.12 µM)	–	–	–	–	9.47%	–	–	–	–	5.93%	1.33%	–
